Data on 24 compounds can be found in ChEMBL document CHEMBL4339184, “Discovery of deshydroxy bicalutamide derivatives as androgen receptor antagonists” (Eur J Med Chem, 2019).

Molecules are shown by their SMILES. Where only a bound is given, the exact number is not on record here.

For assay [1], the system named is LNCaP. Kind of assay: Antiproliferative activity against human LNCAP cells assessed as reduction in cell viability after 96 hrs by MTT assay. It is filed as functional, cell-based. In a few lines:
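LNCaP cells in RPMI-1640 with 10% FCS, penicillin/streptomycin, 37°C, 5% CO2; seeded 4000 cells/well, adhered overnight. Medium replaced with fresh medium carrying nine half-log concentrations up to 100 μM (DMSO 1:100) or DMSO control, triplicate, 96 h. MTT, formazan dissolved in acidified isopropanol, A540; viability vs DMSO; absolute IC50 by non-linear regression, mean of three independent experiments.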
(In general: Formazan colour is commonly taken as a measure of viable cells.)

Assay [2] has as its system LNCaP. Description: Potency index, ratio of IC50 for enzalutamide to IC50 for test compound for antiproliferative activity against human LNCAP cells incubated for 96 hrs by MTT assay. The class given is functional.
A further assay deals with PC-3. Kind of assay: Antiproliferative activity against human PC3 cells assessed as reduction in cell viability after 96 hrs by MTT assay. The class given is functional, cell-based. To be noted: PC-3, 96 h. In a few lines: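 PC3 cells grown in DMEM with 10% FCS, seeded at 4000 cells/well, adhered overnight, then medium replaced with medium containing nine concentrations from 0.1 to 100 μM (1:100 dilution of DMSO stocks) or DMSO control, in triplicate, for 96 h. MTT read-out: formazan dissolved in acidified isopropanol, absorbance at 540 nm; viability normalised to DMSO; IC50 from triplicate means.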

The next assay deals with VCaP. Kind of assay: Antiproliferative activity against human VCaP cells assessed as reduction in cell viability after 96 hrs by MTS assay. It is filed as functional, cell-based. In a few lines:
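VCaP cells in DMEM with 10% FCS, exposed for 96 h in triplicate to nine concentrations from 0.1 to 100 μM or DMSO. Because adherence is poor, only half the medium was exchanged for medium carrying compound at a 1:50 dilution. Viability by MTS, absorbance at 490 nm after 1 and 2 h, normalised to DMSO; IC50 from triplicate means.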

For assay [3], the target named is T1, Androgen receptor (Homo sapiens) (UniProt P10275).
T1 sequence (whole entry): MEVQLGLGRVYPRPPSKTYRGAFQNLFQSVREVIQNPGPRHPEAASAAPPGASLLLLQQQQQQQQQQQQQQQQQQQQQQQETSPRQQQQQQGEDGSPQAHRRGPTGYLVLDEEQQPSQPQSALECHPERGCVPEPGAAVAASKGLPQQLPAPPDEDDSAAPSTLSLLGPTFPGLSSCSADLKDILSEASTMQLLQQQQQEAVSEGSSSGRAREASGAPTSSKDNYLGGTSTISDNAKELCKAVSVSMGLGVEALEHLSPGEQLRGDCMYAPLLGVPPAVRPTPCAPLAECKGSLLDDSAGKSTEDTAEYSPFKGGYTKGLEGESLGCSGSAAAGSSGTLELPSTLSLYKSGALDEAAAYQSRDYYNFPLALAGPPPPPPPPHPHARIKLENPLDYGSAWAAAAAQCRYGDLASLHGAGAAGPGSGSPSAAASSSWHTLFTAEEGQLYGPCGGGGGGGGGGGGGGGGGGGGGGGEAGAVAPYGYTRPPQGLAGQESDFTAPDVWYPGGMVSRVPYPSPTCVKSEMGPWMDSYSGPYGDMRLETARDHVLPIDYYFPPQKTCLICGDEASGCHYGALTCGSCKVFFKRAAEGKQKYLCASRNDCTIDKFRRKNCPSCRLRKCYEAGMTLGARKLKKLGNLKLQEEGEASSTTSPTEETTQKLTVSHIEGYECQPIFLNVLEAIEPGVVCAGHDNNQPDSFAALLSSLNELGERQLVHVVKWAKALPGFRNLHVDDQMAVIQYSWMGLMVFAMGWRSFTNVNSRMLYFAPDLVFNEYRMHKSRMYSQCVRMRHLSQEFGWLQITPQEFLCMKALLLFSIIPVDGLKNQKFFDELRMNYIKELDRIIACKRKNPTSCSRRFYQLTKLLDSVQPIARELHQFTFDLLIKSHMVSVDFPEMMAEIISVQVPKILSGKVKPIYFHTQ
Kind of assay: Antagonist activity at androgen receptor in human LNCAP cells assessed as reduction in PSA expression after 24 hrs by qPCR analysis. The class given is cell-based. In a few lines:
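LNCaP cells seeded in 6-well plates in RPMI and allowed 24 h to adhere, then exposed to 5, 10, 50 and 100 μM for 24 h; untreated and DMSO (1:100) wells as negative controls. RNA extracted with TRI-reagent, reverse-transcribed, qPCR run in triplicate for PSA with AR, GAPDH, RPL19 and β-actin as housekeeping genes; relative expression by ΔΔCT.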

Assay [4] relates to LNCaP. Kind of assay: Potency index, ratio of IC50 for bicalutamide to IC50 for test compound for antiproliferative activity against human LNCAP cells incubated for 96 hrs by MTT assay. It is filed as functional.

Usually IC50 stands for the concentration needed to halve the response being measured. As to `CC(CSc1cc(C(F)(F)F)cc(C(F)(F)F)c1)C(=O)Nc1ccc([N+](=O)[O-])cc1C(F)(F)F` (racemic), the IC50 with LNCaP [1] came to 43.7 µM.

On to `CC(CSc1cc(C(F)(F)F)cc(C(F)(F)F)c1)C(=O)Nc1ccc(C#N)cc1C(F)(F)F` (racemic), for which the IC50 in the assay with LNCaP [1] came to 4.57 µM.

Regarding `CC(CS(=O)(=O)c1ccc(C(F)(F)F)cc1)C(=O)Nc1ccc(C#N)cc1C(F)(F)F` (racemic), in the assay with LNCaP [1], the IC50 worked out at 28.8 µM.

For `CC(CSc1ccc(F)cc1)C(=O)Nc1ccc([N+](=O)[O-])c(C(F)(F)F)c1` (racemic), the IC50 with LNCaP [1] is 27.2 µM.

For the compound `CC(CSc1cc(C(F)(F)F)cc(C(F)(F)F)c1)(Sc1cc(C(F)(F)F)cc(C(F)(F)F)c1)C(=O)Nc1ccc([N+](=O)[O-])cc1C(F)(F)F` (racemic), the results for the IC50 with LNCaP [1], in the assay with PC-3 and in the assay with VCaP were 0.43 µM, 0.91 µM and 0.18 µM, respectively. Also, the “Ratio IC50” value is on record as above 3 with LNCaP [2] and above 40 with LNCaP [4]. In assay [3], the inhibition entry is “Dose-dependent effect”.

Consider `CC(CSc1ccc(F)cc1)C(=O)Nc1ccc([N+](=O)[O-])cc1C(F)(F)F` (racemic), for which the IC50 in the assay with LNCaP [1] was found to be 43.2 µM.

On to `CC(CS(=O)(=O)c1ccc(C(F)(F)F)cc1)C(=O)Nc1ccc([N+](=O)[O-])cc1C(F)(F)F` (racemic), for which the IC50 with LNCaP [1] is 26.3 µM.

Consider `CC(CSc1ccc(F)cc1)C(=O)Nc1ccc(C#N)c(C(F)(F)F)c1` (racemic), for which the IC50 in the assay on LNCaP [1] came out at 8.69 µM.

With `CC(CS(=O)(=O)c1cccc(OC(F)(F)F)c1)C(=O)Nc1ccc(C#N)c(C(F)(F)F)c1` (racemic), the IC50 with LNCaP [1] stood at 13.2 µM.

Consider `CC(CS(=O)(=O)c1ccc(C(F)(F)F)cc1)C(=O)Nc1ccc(C#N)c(C(F)(F)F)c1` (racemic), for which the IC50 in the assay on LNCaP [1] worked out at 58 µM.

For `CC(CS(=O)(=O)c1cc(C(F)(F)F)cc(C(F)(F)F)c1)C(=O)Nc1ccc([N+](=O)[O-])c(C(F)(F)F)c1` (racemic), the IC50 with LNCaP [1] was determined as 12.2 µM.

`CC(CS(=O)(=O)c1cc(C(F)(F)F)cc(C(F)(F)F)c1)C(=O)Nc1ccc(C#N)c(C(F)(F)F)c1` (racemic): the IC50 in the assay with LNCaP [1] was 6.16 µM.

As to `CC(CS(=O)(=O)c1ccc(F)cc1)C(=O)Nc1ccc(C#N)c(C(F)(F)F)c1` (racemic), the IC50 in the assay on LNCaP [1] was 115 µM.

As for `CC(CSc1ccc(C(F)(F)F)cc1)C(=O)Nc1ccc([N+](=O)[O-])c(C(F)(F)F)c1` (racemic), in the assay on LNCaP [1], the IC50 was 4.41 µM.

Turning to `CC(CS(=O)(=O)c1ccc(F)cc1)C(=O)Nc1ccc([N+](=O)[O-])cc1C(F)(F)F` (racemic), the IC50 in the assay on LNCaP [1] came out at 4.05 µM.

Regarding `C[C@](O)(CS(=O)(=O)c1ccc(F)cc1)C(=O)Nc1ccc(C#N)c(C(F)(F)F)c1` [(R)-BICALUTAMIDE], the concentration for half-maximal inhibition (IC50) with LNCaP [1] is 20.4 µM; in the assay on PC-3 it was 92.6 µM; in the assay on VCaP, 5.96 µM.

In the case of `CNC(=O)c1ccc(N2C(=S)N(c3ccc(C#N)c(C(F)(F)F)c3)C(=O)C2(C)C)cc1F` [ENZALUTAMIDE], the values for the IC50 in the assay on LNCaP [1], in the assay on PC-3 and in the assay with VCaP were 1.31 µM, 15.1 µM and 3.66 µM, respectively.

As to `CC(CSc1ccc(C(F)(F)F)cc1)(Sc1ccc(C(F)(F)F)cc1)C(=O)Nc1ccc(C#N)c(C(F)(F)F)c1` (racemic), the IC50 with LNCaP [1] stood at 1.68 µM; in the assay with PC-3 it was 5.45 µM; with VCaP, 0.13 µM. Moreover, the inhibition entry in assay [3] was “Dose-dependent effect”.

As for `CC(CSc1cccc(OC(F)(F)F)c1)C(=O)Nc1ccc(C#N)c(C(F)(F)F)c1` (racemic), in the assay on LNCaP [1], the IC50 was 115 µM.

As to `CC(CSc1ccc(C(F)(F)F)cc1)C(=O)Nc1ccc([N+](=O)[O-])cc1C(F)(F)F` (racemic), the IC50 in the assay on LNCaP [1] worked out at 54.3 µM.

As for `CC(CS(=O)(=O)c1cc(C(F)(F)F)cc(C(F)(F)F)c1)C(=O)Nc1ccc([N+](=O)[O-])cc1C(F)(F)F` (racemic), the IC50 in the assay on LNCaP [1] came out at 3.08 µM.

Regarding `CC(CS(=O)(=O)c1ccc(F)cc1)C(=O)Nc1ccc([N+](=O)[O-])c(C(F)(F)F)c1` (racemic), the IC50 in the assay with LNCaP [1] came out at 2.67 µM; with PC-3 it was 112 µM; with VCaP, 8.21 µM. Besides, the inhibition result in assay [3] was “Dose-dependent effect”.

As for `CC(CS(=O)(=O)c1cc(C(F)(F)F)cc(C(F)(F)F)c1)C(=O)Nc1ccc(C#N)cc1C(F)(F)F` (racemic), the half-inhibitory concentration (IC50) with LNCaP [1] was found to be 9.56 µM.

With `CC(CS(=O)(=O)c1ccc(C(F)(F)F)cc1)C(=O)Nc1ccc([N+](=O)[O-])c(C(F)(F)F)c1` (racemic), the IC50 in the assay on LNCaP [1] was 3.31 µM.
